Legend:
Format in all cases: functional
[1] = test system: IGROV-1; test: Antiproliferative activity against human IGROV1 cells after 48 hrs by sulforhodamine B assay; conditions: IGROV-1, 48 h; for TGI: read-out: pTGI (converted)
In short: (§1)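 Cells grown in RPMI 1640 with 5% FBS and 2 mM L-glutamine, plated at 5000–40,000 cells/well and preincubated 24 h at 37 °C, 5% CO2. Five drug concentrations (10-fold or ½-log dilutions from DMSO stocks) applied for 48 h. TCA-fixed (final 10% adherent, 16% suspension), SRB-stained, A515 read. Growth versus time-zero and control wells gave GI50, TGI, LC50.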

[2] = test system: SK-MEL-2; test: Antiproliferative activity against human SK-MEL-2 cells after 48 hrs by sulforhodamine B assay; conditions: SK-MEL-2, 48 h; for TGI: read-out: pTGI (converted); in short: as §1
[3] = test system: SR; test: Antiproliferative activity against human SR cells after 48 hrs by sulforhodamine B assay; conditions: for TGI: read-out: pTGI (converted)
In short: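 Cells in RPMI 1640 with 5% FBS and 2 mM L-glutamine were seeded at 5000–40,000/well according to doubling time and preincubated 24 h at 37 °C in 5% CO2. Time-zero plates were TCA-fixed when drug was added. Five 10-fold or ½-log dilutions from DMSO stocks were added for 48 h. After SRB staining, A515 was read and GI50 derived from [(Ti−Tz)/(C−Tz)]×100 = 50.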

[4] = test system: BT-549; test: Antiproliferative activity against human BT549 cells after 48 hrs by sulforhodamine B assay; conditions: BT-549, 48 h; in short: as §1

| SMILES | GI50 [1] [µM] | LC50 [1] [µM] | TGI [1] [µM] | GI50 [2] [µM] | LC50 [2] [µM] | TGI [2] [µM] | GI50 [3] [µM] | LC50 (50% lethal concentration) [3] [µM] | TGI [3] [µM] | GI50 [4] [µM] | CC50 ([4]; read-out: pLC50 (the source's name) (converted)) [µM] | TGI ([4]; read-out: pTGI (converted)) [µM] |
| --- | --- | --- | --- | --- | --- | --- | --- | --- | --- | --- | --- | --- |
| CN1CCN(CCCn2c(=O)c3sc4ncccc4c3n3nnc(-c4ccccc4)c23)CC1 | 5.89 | 32.4 | 13.8 | 8.71 | 31.6 | 16.6 | 1.1 | 12 | 2.57 | – | – | – |
| O=C(CCCn1c(=O)c2sc3ncccc3c2n2nnc(-c3ccccc3)c12)NCCc1c[nH]cn1 | 9.55 | 75.9 | 27.5 | 17.8 | 85.1 | 38.9 | 2.51 | > 100 | 6.17 | – | – | – |
| O=C(CCCn1c(=O)c2sc3ccccc3c2n2nnc(-c3ccccc3)c12)NCCc1c[nH]cn1 | – | – | – | – | – | – | – | – | – | 17.4 | > 100 | 41.7 |

— ChEMBL document CHEMBL2346608, “New annelated thieno[2,3-e][1,2,3]triazolo[1,5-a]pyrimidines, with potent anticancer activity, designed through VLAK protocol” (2013)
